Consider 11 compounds from ChEMBL document CHEMBL1151869, “Discovery of novel 3,6-disubstituted 2-pyridinecarboxamide derivatives as GK activators” (Bioorg Med Chem Lett, 2009).

pEC50: −log10 of the molar value. Calls of active or inactive are those of the source. No cut-off for these calls is given here.

The target in one data set is T1, Hexokinase-4 (Homo sapiens, UniProt P35557).
T1 sequence (P35557 whole entry): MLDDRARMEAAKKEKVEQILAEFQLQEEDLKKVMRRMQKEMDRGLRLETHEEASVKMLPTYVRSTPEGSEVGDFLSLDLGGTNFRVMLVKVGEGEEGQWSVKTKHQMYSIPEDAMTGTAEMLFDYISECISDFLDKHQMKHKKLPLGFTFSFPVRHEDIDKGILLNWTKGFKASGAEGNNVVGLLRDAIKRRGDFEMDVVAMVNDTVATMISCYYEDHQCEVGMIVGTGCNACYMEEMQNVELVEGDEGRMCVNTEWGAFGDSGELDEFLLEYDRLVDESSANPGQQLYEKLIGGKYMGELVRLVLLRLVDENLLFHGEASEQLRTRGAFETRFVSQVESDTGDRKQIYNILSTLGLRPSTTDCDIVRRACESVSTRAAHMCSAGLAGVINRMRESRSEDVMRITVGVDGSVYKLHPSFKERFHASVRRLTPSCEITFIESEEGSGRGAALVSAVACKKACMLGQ
The data set is described as follows: Activation of glucokinase.

Data set [1] is described as follows: Hepatic availability in rat hepatocytes. Format: ADME, cell-based, Hepatocyte.
Data set [2] is described as follows: AUC (0 to infinity) in rat at 3 mg/kg, po. The format is ADME, organism-based. Also noted: dose 3 mg/kg, route oral, time infinity. As to conditions: plasma.
Data set [3] is described as follows: Half life in rat at 1 mg/kg, iv. Format: ADME, organism-based. Also noted: dose 1 mg/kg, route intravenous. As to conditions: in vivo.
Data set [4] in a line: Oral bioavailability in rat at 3 mg/kg, po. The format is ADME, organism-based. The following applies: in vivo.
Data set [5] can be described thus: AUC (0 to infinity) in rat at 1 mg/kg, iv. The format is ADME, organism-based. Set-up: dose 1 mg/kg, route intravenous, time infinity. As to conditions: plasma.
Data set [6] is described as follows: Volume of distribution at steady state in rat at 1 mg/kg, iv. As to conditions: in vivo, read-out: Vdss. Set-up: dose 1 mg/kg, route intravenous. The format is ADME, organism-based.
For data set [7], the system named is Rattus norvegicus. Put plainly: Reduction in plasma glucose level in overnight fasted Wistar rat at 30 mg/kg, po treated after 30 mins of glucose challenge measured after 1 to 3 hrs by oral glucose tolerance test. The format is functional, organism-based. Set-up: dose 30 mg/kg. The gist of the method: (§1)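 Nine-week-old male Wistar rats, fasted overnight, given oral dose (30 mpk) or vehicle (0.5% methylcellulose), then an oral glucose challenge (2 g/kg) 30 min later. Blood glucose read just before the challenge and at 30, 60, 90, 120, 150 and 210 min after; AUC taken from the glucose time course.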

The subject of data set [8] is Rattus norvegicus. The data set is described as follows: Reduction in glucose AUC in overnight fasted Wistar rat at 30 mg/kg, po treated after 30 mins of glucose challenge measured after 3.5 hrs by oral glucose tolerance test. Format: functional, organism-based. Set-up: dose 30 mg/kg. The gist of the method: as §1
Data set [9] can be described thus: Plasma clearance in rat at 1 mg/kg, iv. Set-up: dose 1 mg/kg, route intravenous. The format is ADME, organism-based.

In the case of `O=C(Nc1nccs1)c1nc(Sc2nnc[nH]2)ccc1Sc1ccc(C(F)(F)F)cc1`, the pEC50 (in general, −log10 of the EC50, conventionally taken in molar units) on Hexokinase-4 was 6.80.

In data set [1], `O=C(Nc1nccs1)c1nc(Sc2nnc[nH]2)ccc1Sc1ccccc1F` gave a Fh of 71%. At Hexokinase-4, this compound had a negative logarithm of the EC50 (pEC50) of 7.24.

As to `Cc1csc(NC(=O)c2nc(Sc3nncn3C)ccc2Sc2ccc(F)cc2)n1`, at Hexokinase-4, the pEC50 was 6.60.

`Cc1csc(NC(=O)c2cc(Sc3nncn3C)ccc2Sc2ccc(F)cc2)n1` had a pEC50 at Hexokinase-4 of 6.01.

`O=C(Nc1nccs1)c1nc(Sc2nnc[nH]2)ccc1Sc1cccc(F)c1`: in data set [1], the Fh stood at 89%. Moreover, the pEC50 on Hexokinase-4 is 7.40.

`COc1cccc(Sc2ccc(Sc3nnc[nH]3)nc2C(=O)Nc2nccs2)c1` showed a pEC50 at Hexokinase-4 of 6.80.

`COc1ccc(Sc2ccc(Sc3nnc[nH]3)nc2C(=O)Nc2nccs2)cc1` gave a Fh in data set [1] of 35%. Besides, on Hexokinase-4, the pEC50 was 6.92.

Take `O=C(Nc1nccs1)c1nc(Sc2nnc[nH]2)ccc1Sc1ccc(F)cc1`: the AUC(0-inf) (as a rule, the area under the concentration-time curve extrapolated to infinity) in [2] turned out to be 3.3 µM·h; in [5], 4.9 µM·h. In addition, the half-life (commonly how long it takes for the measured level to halve) in data set [3] was 4 h. Also, the bioavailability (usually dose-corrected exposure relative to a reference, in per cent) in [4] stood at 23%. Also, the Vd in data set [6] was 0.5 L/kg. The compound also came in with a Fh in data set [1] of 100%. Besides, the result with Rattus norvegicus [7] and with Rattus norvegicus [8] was Active. The clearance (usually the volume of plasma or blood freed of the substance per unit of time) in data set [9] turned out to be 8.8 mL/min/kg.

With `Cn1cnnc1Sc1ccc(Sc2ccc(F)cc2)c(C(=O)Nc2nccs2)n1`, at Hexokinase-4, the negative-log EC50 (pEC50) was 6.92.

Turning to `O=C(Nc1nccs1)c1nc(Sc2nnc[nH]2)ccc1Sc1ccccc1`, in [1], the Fh is 77%. On Hexokinase-4, this compound gave a negative-log EC50 (pEC50) of 7.42.

The compound `Cc1cccc(Sc2ccc(Sc3nnc[nH]3)nc2C(=O)Nc2nccs2)c1` registered a Fh in data set [1] of 69%. The compound further gave a pEC50 on Hexokinase-4 of 7.00.
